Measurements taken from ChEMBL document CHEMBL1121632, “Oxime and dithiolane derivatives of 5-formyl-2'-deoxyuridine and their 5'-phosphates: antiviral effects and thymidylate synthetase inhibition” (J Med Chem, 1980).
In brackets after ≈: the same amount, converted by molar mass.

Experiments:
[1] = Concentration required to reduce virus HSV-2G induced cytogenicity in primary rabbit kidney (PRK); format: functional; settings: Oryctolagus cuniculus; read-out: ID50 (the source's name)
[2] = Concentration required to reduce HSV-2 Lyons virus induced cytogenicity in primary rabbit kidney (PRK); format: functional; settings: Oryctolagus cuniculus; read-out: ID50 (the source's name)
[3] = Concentration required to reduce HSV-1 KOS virus induced cytogenicity in primary rabbit kidney (PRK); format: functional; settings: Oryctolagus cuniculus; read-out: ID50 (the source's name)
[4] = Concentration required to reduce [Me-H]dThd incorporation into DNA in primary rabbit kidney (PRK); format: functional; settings: Oryctolagus cuniculus, read-out: ID50 (the source's name)
Method in brief: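 [methyl-3H]dThd incorporation into DNA of primary rabbit kidney cell cultures was measured with test compound present. ID50 is the concentration reducing dThd incorporation into DNA by 50%.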

[5] = Ratio of ID50 for [Me-H]dThd to ID50 for [1,2-H]dUrd; format: functional
Method in brief: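 The ratio is the ID50 for [Me-3H]dThd incorporation divided by the ID50 for [1',2'-3H]dUrd incorporation into PRK cell DNA. Each ID50 is the concentration giving 50% reduction of incorporation. The ratio is treated as a parameter for selective in vivo thymidylate synthetase inhibition.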

[6] = Minimum Cytotoxic concentration in primary rabbit kidney (PRK); format: tissue-based, Oryctolagus cuniculus; settings: primary rabbit kidney (PRK) cells
Method in brief: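 Primary rabbit kidney cell cultures, the same cells used for the virus cytopathogenicity assays, were exposed to the compound. Cytotoxicity was read as the lowest concentration causing a microscopically visible change in cell morphology.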

[7] = Concentration required to reduce [1,2-H]dUrd incorporation into DNA in n primary rabbit kidney (PRK); format: functional; settings: Oryctolagus cuniculus; read-out: ID50 (the source's name)
Method in brief: (§1)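 PRK cell cultures (10^5 cells per well) were pulsed with 2'-deoxy[1',2'-3H]uridine (42 Ci/mmol) at 0.25 μCi, or 6 pmol, per well. Compound concentration cutting label incorporation into cellular DNA by 50% was taken as ID50.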

[8] = Concentration required to reduce HSV-1 McIntyre virus induced cytogenicity in primary rabbit kidney (PRK); format: functional; settings: Oryctolagus cuniculus, read-out: ID50 (the source's name)
[9] = Concentration required to reduce HV2 196 virus induced cytogenicity in primary rabbit kidney (PRK); format: functional; settings: Oryctolagus cuniculus; read-out: ID50 (the source's name)
[10] = Concentration required to reduce vaccinia virus induced cytogenicity in primary rabbit kidney (PRK); format: functional; settings: Oryctolagus cuniculus; read-out: ID50 (the source's name)
[11] = Concentration required to reduce HSV-1 F virus induced cytogenicity in primary rabbit kidney (PRK); format: functional; settings: Oryctolagus cuniculus; read-out: ID50 (the source's name)
[12] = Concentration required to reduce HSV-2 Lyons virus induced cytogenicity in primary rabbit kidney (PRK); Range is 2-4; format: functional; settings: Oryctolagus cuniculus; read-out: ID50 (the source's name)
[13] = Concentration required to reduce vaccinia virus induced cytogenicity in primary rabbit kidney (PRK); Range is 0.1-0.2; format: functional; settings: Oryctolagus cuniculus; read-out: ID50 (the source's name)
[14] = Concentration required to reduce HV2 196 virus induced cytogenicity in primary rabbit kidney (PRK); Range is 1-4; format: functional; settings: Oryctolagus cuniculus; read-out: ID50 (the source's name)
[15] = Concentration required to reduce virus HSV-2G induced cytogenicity in primary rabbit kidney (PRK); Range is 1-2; format: functional; settings: Oryctolagus cuniculus; read-out: ID50 (the source's name)
[16] = Concentration required to reduce [1,2-H]dUrd incorporation into DNA in primary rabbit kidney (PRK); format: functional; settings: Oryctolagus cuniculus; read-out: ID50 (the source's name); method in brief: as §1
[17] = Concentration required to reduce HSV-1 KOS virus induced cytogenicity in primary rabbit kidney (PRK); Range is 1-2; format: functional; settings: Oryctolagus cuniculus; read-out: ID50 (the source's name)
[18] = Concentration required to reduce HSV-1 F virus induced cytogenicity in primary rabbit kidney (PRK); Range is 1-2; format: functional; settings: Oryctolagus cuniculus; read-out: ID50 (the source's name)

Row | Structure (SMILES) | IC50 [1] [µg/mL] | IC50 [2] [µg/mL] | IC50 [3] [µg/mL] | IC50 [4] [µg/mL] | Ratio [5] | MCC [6] [µg/mL] | IC50 [7] [µg/mL] | IC50 [8] [µg/mL] | IC50 [9] [µg/mL] | IC50 [10] [µg/mL] | IC50 [11] [µg/mL] | IC50 [12] [µg/mL] | IC50 [13] [µg/mL] | IC50 [14] [µg/mL] | IC50 [15] [µg/mL] | IC50 [16] [µg/mL] | IC50 [17] [µg/mL] | IC50 [18] [µg/mL]
1 | O=c1[nH]c(=O)n([C@H]2C[C@H](O)[C@@H](CO)O2)cc1C1SCCS1 | 200 (≈ 602 µM) | > 400 | 300 (≈ 903 µM) | 100 (≈ 301 µM) | 1 | > 400 | 100 (≈ 301 µM) | 300 (≈ 903 µM) | 300 (≈ 903 µM) | 200 (≈ 602 µM) | 150 (≈ 451 µM) |  |  |  |  |  |  | 
2 | O=Cc1cn([C@H]2C[C@H](O)[C@@H](CO)O2)c(=O)[nH]c1=O |  |  |  | 75 (≈ 293 µM) | 375 | 4 |  | 0.7 (≈ 2.73 µM) |  |  |  | 2 (≈ 7.81 µM) | 0.1 (≈ 0.39 µM) | 1 (≈ 3.9 µM) | 1 (≈ 3.9 µM) | 0.2 (≈ 0.781 µM) | 1 (≈ 3.9 µM) | 1 (≈ 3.9 µM)
3 | O=c1[nH]c(=O)n([C@H]2C[C@H](O)[C@@H](CO)O2)cc1/C=N/O | 7 (≈ 25.8 µM) | 20 (≈ 73.7 µM) | 0.7 (≈ 2.58 µM) | 300 (≈ 1110 µM) | 40 | 100 |  | 0.7 (≈ 2.58 µM) | 20 (≈ 73.7 µM) | 10 (≈ 36.9 µM) | 1 (≈ 3.69 µM) |  |  |  |  | 7.5 (≈ 27.7 µM) |  | 
